Assay results reported in paper PMC3358452 (Chemical Research in Toxicology, 2012).
Read-outs that look alike come from different tables or passages of the source.

Tests used:
[1] = assay type: physicochemical
Method in brief: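 Reverse-phase HPLC quantified lactone left after an acidic aqueous solution reached equilibrium at 25 °C. The solution initially held 0.05 M lactone, measured gravimetrically, in 5% by volume acetonitrile. Ionic strength was set with KCl and hydrogen ion concentration varied. Remaining lactone was interpolated from a standard curve; triplicate injections per determination.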

[2] = Kinetics of decay; assay type: physicochemical; conditions: for half-life at 0.0013 M: buffered aqueous solution, pH 7, t1/2 for decay
Method in brief: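 The first check was in D2O with 0.005 M DCl, 0.005 M lactone and 0.005 M acetonitrile as internal standard, at 25 °C. Loss of the C-6 1H-NMR resonances at 4.78 ppm was compared with UV decay at 225 nm. The extended UV runs used 220–235 nm, 5% acetonitrile/H2O, ionic strength 1 M (KCl), 25 °C and 0.0013 M lactone. Buffers were formic, acetic, cacodylic and ethylphosphonic.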

[3] = Lower limit of KO by monitoring disappearance of the lactone multiplets; assay type: physicochemical; conditions: D2O, 1 M DClO4, lactone multiplets monitored to equilibrium
[4] = tested on: F344 rat liver
[5] = pKa of; assay type: physicochemical; conditions: Calculated pKa, 25 °C, buffer 0.05 M, AH/A- = 1.0
Method in brief: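 pH was measured in solutions of the sodium salt of the acid, measured gravimetrically and partially neutralized with HCl. Solutions held 5% by volume acetonitrile, with ionic strength balanced by KCl. […] Mean and SD of duplicates at 25 °C.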

[6] = fit of log ko vs pH, 25 °C, ionic strength 1 M (KCl), 5% by volume acetonitrile
[7] = group 2: AFB1 followed by 1 (1.32 g over 12 weeks), mean ± SEM
[8] = group 3: 1 only (1.32 g over 12 weeks)

Molecule: O=C1COCCO1 [compound 1, 1,4-Dioxan-2-one]
- KOA, equilibrium constant between 1 and carboxylic acid anion 3 and the proton (KOA = Ka × KO) ([1]; 25 °C, ionic strength 1M (KCl), 5% by volume acetonitrile): 0.034 ± 0.002 M
- Ko, equilibrium constant for lactone 1 and its open-chain acid form ([1]; 25 °C, [HCl] 0.05 M, total ionic strength 0.05 M, 5% by volume acetonitrile): 71
- Ko, equilibrium constant for lactone 1 and its open-chain acid form ([1]; 25 °C, [HCl] 0.10 M, total ionic strength 1.0 M (KCl), 5% by volume acetonitrile): 70
- Ko, equilibrium constant for lactone 1 and its open-chain acid form ([1]; 25 °C, [HCl] 0.20 M, total ionic strength 1.0 M (KCl), 5% by volume acetonitrile): 70
- KO, equilibrium constant between 1 and hydrolysis product 2 ([1]; acidic aqueous media, 25 °C, ionic strength 1M (KCl), 5% by volume acetonitrile): 70 ± 3.5
- lactone as percent of the total species at equilibrium ([1]; pH = 7): ~ 3 ×10^−4%
- first order rate constant of decay (NMR) ([2]; 1H-NMR, D2O, 0.005 M DCl, 25 °C): 0.017 ± 0.002 min⁻¹
- first order rate constant of decay (UV) ([2]; UV spectrophotometry, D2O, 0.005 M DCl, 25 °C): 0.016 ± 0.001 min⁻¹
- half-life at 0.0013 M ([2]; pH 7): 2.12 h
- half-life at 0.0013 M ([2]; pH = 7.0, 25 °C): ~2 h
- factor by which 1 is more reactive toward hydroxide ion than valerolactone ([2]; comparison with literature rate constant): ~ 1500
- kH+, hydrogen ion catalyzed rate constant for solvolysis [2, 6]: 1.1 (± 0.1) M^−1 min^−1
- kOH, hydroxide ion catalyzed rate constant [2, 6]: 4.1 (± 0.3) × 10^4 M^−1 min^−1
- kw, water catalyzed (pH-independent) rate constant [2, 6]: 9.9 (± 0.5) × 10^−4 min^−1
- KO, lower limit value [3]: > 50
- average size of observed GST-P positive foci ([4]; group 2 (AFB1 + 1), data not shown): > 200 µm
- Foci per cubic cm (morphometric) [4, 7]: 1190 ± 230
- Mean Diameter of foci (morphometric) [4, 7]: 210 ± 32 microns
- Volume % of liver occupied by GST-P positive foci [4, 7]: 2.1 ± 0.7%
- diameter of the single focus observed ([4]; group 3 (1 only)): 65 µm
- Mean Diameter of foci (morphometric) [4, 8]: 65 microns
- Volume % of liver occupied by GST-P positive foci [4, 8]: 0.001%
- Foci per cubic cm (morphometric) ([4]; group 3: 1 only (1.32 g over 12 weeks), mean ± SEM): 6.1 ± 6.1
- Mean Foci Counted (observed) ([4]; group 3: 1 only, gavage 3 days/week for 12 weeks (1.32 g total), mean ± SEM): 0.1 ± 0.1

Molecule: O=C(O)COCCO [compound 2, 2-(2-hydroxyethoxy) acetic acid]
- pKa ([5]; ionic strength 0.05 M): 3.43
- pKa ([5]; ionic strength 0.25 M (KCl)): 3.36
- pKa ([5]; ionic strength 0.35 M (KCl)): 3.36
- pKa ([5]; ionic strength 0.45 M (KCl)): 3.36
- pKa ([5]; ionic strength 0.55 M (KCl)): 3.38

Molecule: aflatoxin B1 [AFB1, reference compound]
- Foci per cubic cm (morphometric) ([4]; rat, in vivo): 1230 ± 410
- Mean Diameter of foci (morphometric) ([4]; rat, in vivo): 227 ± 35 microns
- Mean Foci Counted (observed) ([4]; rat, in vivo): 44 ± 8
- Volume % of liver occupied by GST-P positive foci ([4]; rat, in vivo): 3.1 ± 1.0%
- average size of observed GST-P positive foci ([4]; rat, in vivo): > 200 µm
